Measurements gathered from unrelated publications.
Target: Tyrosine-protein kinase TXK (TXK, Homo sapiens, UniProt P42681)
Sequence (P42681 1-527, as in one of the studies): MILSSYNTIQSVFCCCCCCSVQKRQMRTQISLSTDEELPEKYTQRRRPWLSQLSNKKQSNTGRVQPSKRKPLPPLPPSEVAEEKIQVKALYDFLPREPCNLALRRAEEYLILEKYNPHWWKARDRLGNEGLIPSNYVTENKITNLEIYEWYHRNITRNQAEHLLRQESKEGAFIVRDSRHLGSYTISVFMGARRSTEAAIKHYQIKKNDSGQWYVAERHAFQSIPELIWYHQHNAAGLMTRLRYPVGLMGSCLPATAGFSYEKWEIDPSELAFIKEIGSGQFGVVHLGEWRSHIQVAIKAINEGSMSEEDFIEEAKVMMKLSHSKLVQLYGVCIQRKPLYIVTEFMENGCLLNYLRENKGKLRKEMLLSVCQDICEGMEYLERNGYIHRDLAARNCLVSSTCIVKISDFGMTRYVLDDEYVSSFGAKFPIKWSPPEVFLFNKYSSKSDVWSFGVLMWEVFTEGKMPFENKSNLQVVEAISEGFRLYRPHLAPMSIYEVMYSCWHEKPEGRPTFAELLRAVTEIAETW

C[C@@H](c1cccc(C#N)c1)n1cc(Cl)cc(C(N)=O)c1=N  remaining binding (binding, competition with immobilised ligand; 1 µM): 68%
O=C(NCCCN1CCOCC1)c1ccc(Nc2nccc(-c3cc4ccccc4s3)n2)cc1  remaining binding (binding, competition with immobilised ligand; 1 µM): 86%
C[C@H]1CCN(c2nccc(-c3cnn4ncccc34)n2)C1  remaining binding (binding; 1 µM): 90%
O=C(Nc1c[nH]nc1C(=O)NC1CCNCC1)c1cc(F)cc(F)c1  remaining binding (binding, competition with immobilised ligand; 1 µM): 100%
N[C@H]1CCN(c2nccc(-c3cnn4ncccc34)n2)C1  remaining binding (binding; 1 µM): 100%
C[C@@H](c1ccc(-n2cnc3c(N)ncnc32)cc1)N1CCc2nn(C)c(Cc3ccccc3)c2C1=O  remaining binding (binding, competition with immobilised ligand; 0.1 µM): 73%
C[C@H](NC(=O)c1cnc2n1[C@](C)(Cc1ccc(C#N)cc1)C(=O)N2c1cc(Cl)c(F)c(Cl)c1)C(=O)NC1(c2ccccn2)CC1  remaining binding (binding, competition with immobilised ligand; 1 µM): 90%
Cc1cnn2ncc(-c3ccnc(N(C)C)n3)c2c1  remaining binding (binding; 1 µM): 100%
Cn1nc(C(F)(F)F)cc1-c1cnc(N2CCc3cc(S(=O)(=O)Nc4c(F)cc(Cl)cc4F)cc(N4CCCC4=O)c32)nc1  remaining binding (binding, competition with immobilised ligand; 1 µM): 100%
CN(CCCC(F)(F)F)c1nccc(-c2cnn3ncccc23)n1  remaining binding (binding; 1 µM): 87%
CNCc1ccccc1-c1csc([C@H](C)Nc2nc(C)nc3cc(OC)c(OC)cc23)c1  remaining binding (cell-free assay, competition with immobilised ligand; 1 µM): 100%
FC(F)(F)Oc1cccc(-c2cnc3ccc(-c4ccncc4)nn23)c1  remaining binding (binding, competition with immobilised ligand; 5 µM): 55%
O=C(c1ccc(Nc2nccc(-c3cc4ccccc4s3)n2)cc1)N1CCC(N2CCCC2)CC1  remaining binding (binding, competition with immobilised ligand; 1 µM): 92%
F[C@@H]1CCN(c2nccc(-c3cnn4ncccc34)n2)C1  remaining binding (binding; 1 µM): 73%
Nc1ncc2c(n1)-c1c([nH]c3ccc(C#CC4CC4)cc13)CCCC2  remaining binding (binding, competition with immobilised ligand; 1 µM): 99%
CN(C)c1nccc(-c2cnc3ncccn23)n1  remaining binding (binding; 1 µM): 98%
O=C(c1ccc(Nc2ncc(Cl)c(-c3cc4ccccc4s3)n2)cc1)N1CCC(N2CCCC2)CC1  remaining binding (binding, competition with immobilised ligand; 1 µM): 71%
Cc1cc(-n2nc(Cc3cc(F)cc(C(F)(F)F)c3)nc2C)ccc1C(N)=O  remaining binding (binding, competition with immobilised ligand; 1 µM): 84%
COc1ncc2cc3ccccc3nc2c1C#N  remaining binding (binding, competition with immobilised ligand; 5 µM): 93%
c1cncc(-c2cccc(Nc3nccc(NC4CCCCC4)n3)c2)c1  remaining binding (binding, competition with immobilised ligand; 10 µM): 20%
Cc1c(NC(=O)c2cc(C(N)=O)nc3cc(F)ccc23)c(C(F)(F)F)nn1Cc1ccc(C(C)(C)C)cc1  remaining binding (cell-free assay, competition with immobilised ligand; 1 µM): 100%
COc1cnc(Nc2cccc(S(N)(=O)=O)c2)nc1N1CCN(c2ccccc2)C(=O)C1  remaining binding (binding, competition with immobilised ligand; 1 µM): 100%
